The values below come from publication PMC9420810 (Nature microbiology, 2022).

The test system of assay [1] is S. meliloti. The assay is described as follows: Growth curve in minimal medium. It is filed as cell-based, Sinorhizobium meliloti. To be noted: 2 μM NCR247, OD 600 nm, 30° C. A digest of the protocol: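 Strain RM1021 or its mutants are first grown in LBMC (LB with 2.5 mM CaCl₂ and 2.5 mM MgSO₄, 200 μg/ml streptomycin, 30°C). Overnight cultures are washed and subcultured 1:100 into minimal medium, either iron-free or with the stated iron, Mn or Zn supplement. Cultures shake continuously at 150 rpm and 30°C in a plate reader, with OD600 read every 60 min.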

In assay [2] the test system is S. meliloti. The assay is described as follows: Radioactive 55Fe uptake assay. In kind it is cell-based, Sinorhizobium meliloti. A digest of the protocol:
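Cells are grown in LB to OD600 0.2, pelleted and held 1 h in minimal medium with 5 μM FeSO₄. Then 2 μM peptide and 100 μM sodium ascorbate are added for 30 min. At time 0, 1 μM ⁵⁵FeCl₃ with ascorbate is added. Timed 1 ml samples are quenched in ice-cold buffer (0.1 M Tris, 1 mM ascorbate, 100 μM FeSO₄, pH 6.0) and vacuum-filtered on 0.45 μm filters. Filters are scintillation-counted, and counts are normalised to protein.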

Assay [3] in a line: UV-Vis spectroscopy of haem binding to synthesized peptide. The conditions noted are these: haem reduced by excess sodium dithionite, anaerobic chamber. A digest of the protocol: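 Hemin is dissolved in 0.1 M NaOH and used within 30 min. Its stock concentration is set by pyridine hemochrome absorbance at 557 nm (ε 34.7 mM⁻¹ cm⁻¹). Peptide and haem are mixed in water (pH 7.4) in 96-well plates. After shaking at 100 rpm for 15 s, spectra are recorded from 300 to 700 nm in 5 nm steps on a plate reader.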

Assay [4] deals with Porphyromonas gingivalis 2561. The assay is described as follows: Cell viability assay, P. gingivalis. It is filed as cell-based.
For assay [5], the system named is S. meliloti. The assay is described as follows: ICP-MS total iron content of cells. To be noted: 2 μM NCR247, ICP-MS, normalized to protein. In kind it is cell-based, Sinorhizobium meliloti. In short, it runs like this:
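Equal numbers of cells are pelleted for ICP-MS metal analysis. Protein is measured from the same number of cells, and metal content is normalised to protein.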

For assay [6], the system named is Cytochrome c. The assay is described as follows: UV-Vis test of haem sequestration from Cytochrome c. It is filed as binding. To be noted: excess NCR247 added to Cytochrome c, UV-Vis spectrum.
Assay [7] relates to iron uptake genes (hmuP) and rirA in S. meliloti. The assay is described as follows: qRT-PCR of iron-related genes. In kind it is cell-based, Sinorhizobium meliloti. In short, it runs like this:
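Cells are grown in LB to OD600 0.2, pelleted and resuspended for 1 h in minimal medium with or without FeSO₄, then exposed to peptide for 30 min. Transcript levels are measured by qRT-PCR and expressed as starting quantities normalised to the reference gene SMc00128.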
(In general: In qPCR the cycle at which signal appears reflects the starting amount.)

For assay [8], the system named is S. meliloti bacteroids isolated from M. truncatula nodules. The assay is described as follows: 55Fe uptake by isolated bacteroids. In kind it is cell-based, Sinorhizobium meliloti. The conditions noted are these: bacteroids from nodules of plants inoculated with wild type S. meliloti, NCR247 treated.
In assay [9] the test system is Aβ (1-42)-haem complex. The assay is described as follows: Peroxidase assay. In kind it is biochemical, human. The conditions noted are these: equimolar addition of NCR247, TMB substrate, 370 nm and 652 nm. A digest of the protocol:
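Haem complex, with or without equimolar peptide, is added to TMB substrate solution (TMB:peroxide 1:1) in 96-well plates. Reaction progress is followed in a plate reader by absorbance at 370 and 652 nm. Values are the mean of three independent replicates ± s.d.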

The conditions of assay [10]: read-out: KD of haem binding; cited from earlier work.

For the substance RNGCIVDPRCPYQQCRRPLYCRRR [NCR247], the “growth rate of S. meliloti” value in assay [1] is given as “reduction in growth rate”. The “import of 55Fe” value in assay [2] (wild type S. meliloti, medium with sufficient iron (5 μM FeSO4), 2 μM NCR247, mean of three biological replicates) is listed as “markedly increased”. Further, in assay [2] (Δirr S. meliloti, NCR247 treated), the “uptake of 55Fe in irr deletion mutant compared to wild type” value is “diminished”. Also, the “binding of Fe(II) ferrous haem” value in assay [3] is “binds”. For the same substance, the “growth / viable cell number of Porphyromonas gingivalis” value in assay [4] is on record as “can prevent the growth”. The “total iron content of the cells” value in assay [5] is “elevated total iron content”. In [6], the “sequestration of cytochrome haem” value was “cannot sequester cytochrome haem”. Moreover, in assay [7] (wild type S. meliloti, 2 μM NCR247 for 30 mins), the rirA transcription entry was “reduced”. Besides, the “transcript levels of iron uptake genes” value in assay [7] (wild type S. meliloti, iron-replete medium, NCR247 treatment 30 mins) was “increase in transcript levels of iron uptake genes”. In assay [7] (ΔbacA S. meliloti, 2 μM NCR247 for 30 mins), the “expression of hmuP in ΔbacA strain” value is “very little change in expression of hmuP”. The “uptake of Fe55 by bacteroids compared with untreated” value in assay [8] is “increase uptake of Fe^55”. In addition, in assay [9], the “peroxidase activity of Aβ (1-42)-haem complex” value is “quenches its peroxidase activity”.
What is called Kd is the equilibrium constant for the complex coming apart. In the case of serum albumin, the equilibrium dissociation constant (Kd) in assay [10] is 40 µM.
Regarding “Aβ(1-42): human Aβ(1-42) amyloid peptide [reference compound]”, the Kd in [10] was 0.14 µM.
